From PMC10008514 (Chemical communications (Cambridge, England), 2023)
“Also recorded” adds a separate entry of the source. Like-named read-outs stand apart in the source and are kept apart here.

Assays:
[1] = target: human carbonic anhydrase II (hCAII) (Homo sapiens, UniProt P00918); test: hCAII inhibition assay; format: biochemical
[2] = target: T1, matrix metalloproteinase-2 (MMP-2) (Homo sapiens, UniProt P08253); test: MMP-2 inhibition assay; format: biochemical
T1 sequence (P08253 110-660): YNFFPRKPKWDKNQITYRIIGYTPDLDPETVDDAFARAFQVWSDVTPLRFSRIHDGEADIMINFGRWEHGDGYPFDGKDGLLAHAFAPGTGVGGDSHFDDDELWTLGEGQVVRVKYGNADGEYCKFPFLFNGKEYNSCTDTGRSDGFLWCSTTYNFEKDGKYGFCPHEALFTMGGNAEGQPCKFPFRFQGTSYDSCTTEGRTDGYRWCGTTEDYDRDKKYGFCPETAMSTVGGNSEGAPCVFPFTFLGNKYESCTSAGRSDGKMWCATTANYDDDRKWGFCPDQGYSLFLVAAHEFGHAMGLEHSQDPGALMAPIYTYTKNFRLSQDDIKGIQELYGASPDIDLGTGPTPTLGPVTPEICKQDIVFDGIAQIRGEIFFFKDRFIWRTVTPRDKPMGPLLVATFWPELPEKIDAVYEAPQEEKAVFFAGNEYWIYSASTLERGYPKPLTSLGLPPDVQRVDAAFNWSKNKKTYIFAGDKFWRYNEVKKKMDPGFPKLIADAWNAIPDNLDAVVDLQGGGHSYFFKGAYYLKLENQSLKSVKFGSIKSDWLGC

Reactivity with DTNB = format: physicochemical; conditions: compound:DTNB 1:10, incubation 90 min, absorbance 412 nm
[3] = Reaction with L-cysteine methyl ester; format: physicochemical; conditions: equimolar 13, 24 h, 10% acetonitrile 90% water, pH 7.4, 1.25 mM
Procedure, shortened: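 Test compound and L-cysteine methyl ester were mixed in equimolar amounts at a final concentration of 1.25 mM. The solvent was 10% acetonitrile and 90% water at pH 7.4. The mixture was incubated for 24 h before analysis.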

hCAII = conditions: read-out: Ki hCAII; reported inhibitor; cited from earlier work

Row | SMILES | IC50 ([1]; read-out: IC50 hCAII, ± 95% confidence interval) [µM] | IC50 hCAII ([1]; ± 95% confidence interval) | IC50 ([2]; read-out: IC50 MMP-2, ± 95% confidence interval) [µM] | Percent reactivity (conversion) with DTNB (Reactivity with DTNB) | Reactivity with L-cysteine methyl ester (13), disulfide formation by HPLC [3] | Ki (hCAII) [µM] | IC50 [1] [µM] | IC50 [2] [µM]
1 | S=c1[nH]c2ccccc2o1 [Compound 1, benzo[d]oxazole-2-(3H)-thione] | > 200 | not active | > 200 | most stable compounds | most stable compounds | 0.97 |  | 
2 | S=C1Cc2ccccc2N1 [Compound 5, 2-indolinethione] |  |  |  |  | stable in the presence of 13 |  | 3.42 ± 0.34 | 76.6 ± 4.26
3 | Oc1ccccc1S [Compound 11, 2-mercaptophenol, reference compound] |  |  |  | essentially quantitative conversion; also recorded: essential quantitative disulfide formation | generate disulfide products with 13 | 0.63 | 19.4 ± 5.15 | > 200
4 | C[C@H](CS)C(=O)N1CCC[C@H]1C(=O)O [Compound 12, captopril] |  |  |  | essentially quantitative conversion; also recorded: essential quantitative disulfide formation |  |  |  | 
